Data from paper PMC8378355 (BMJ Open Diabetes Research & Care, 2021).
One block for each substance: values may come before it.

Tests used:
insulin receptor (IR) = insulin receptor (IR) (Homo sapiens, UniProt P06213); assay: IR affinity relative to HI; format: binding
[1] = test system: extracellular-regulated kinase (ERK); assay: Phospho-ERK in CHO-hIR cells; format: cell-based, Chinese Hamster; details: HSA 0.1%, n=3; for EC50: read-out: EC50 (nM) Mean (95% CI), Phospho-ERK in CHO-hIR cells
protein kinase B (AKT) = assay: Phospho-AKT in CHO-hIR cells; format: cell-based, Chinese Hamster; details: read-out: EC50 (nM) Mean (95% CI), Phospho-AKT in CHO-hIR cells; HSA 0.1%, n=3
rat hepatocytes = assay: Glycogen accumulation in rat hepatocytes; format: cell-based; details: for EC50: read-out: EC50 (nM) Mean (95% CI), Glycogen accumulation in rat hepatocytes, n=7, geometric mean
Summary of the method: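 Hepatocytes are isolated from rat by two-step collagenase perfusion. […] Determine cellular glycogen as glucose released after amyloglucosidase digestion.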

Human IR-A = Human IR-A (Homo sapiens, UniProt P06213); assay: Human IR-A binding, competition scintillation proximity assay; details: n=3
Human IR-B = Human IR-B (Homo sapiens, UniProt P06213); assay: Human IR-B binding, competition scintillation proximity assay; details: n=3
Human IGF-1R = Human IGF-1R (Homo sapiens, UniProt P08069); assay: Human IGF-1R binding, competition scintillation proximity assay; details: HSA 0%, n=4
Sequence of Human IGF-1R (P08069 31-736 limits assumed): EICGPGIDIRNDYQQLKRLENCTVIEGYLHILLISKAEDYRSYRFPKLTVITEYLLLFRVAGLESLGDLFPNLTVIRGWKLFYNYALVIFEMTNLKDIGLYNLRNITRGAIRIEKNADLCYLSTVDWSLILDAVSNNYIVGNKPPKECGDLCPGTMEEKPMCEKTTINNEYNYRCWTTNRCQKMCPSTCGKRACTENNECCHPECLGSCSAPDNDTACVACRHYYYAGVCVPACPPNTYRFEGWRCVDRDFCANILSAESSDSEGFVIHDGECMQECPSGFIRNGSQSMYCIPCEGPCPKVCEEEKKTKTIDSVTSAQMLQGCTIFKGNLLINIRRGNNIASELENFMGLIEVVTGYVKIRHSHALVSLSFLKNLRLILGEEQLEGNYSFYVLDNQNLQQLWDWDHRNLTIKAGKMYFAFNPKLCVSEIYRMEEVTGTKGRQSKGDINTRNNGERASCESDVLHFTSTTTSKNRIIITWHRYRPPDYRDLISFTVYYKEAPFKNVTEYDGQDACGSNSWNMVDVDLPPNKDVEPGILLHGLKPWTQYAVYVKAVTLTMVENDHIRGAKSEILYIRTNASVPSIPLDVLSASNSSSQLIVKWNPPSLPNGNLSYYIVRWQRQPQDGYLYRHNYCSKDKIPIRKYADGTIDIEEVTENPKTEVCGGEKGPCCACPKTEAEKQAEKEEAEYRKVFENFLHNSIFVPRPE
Sequence of Human IGF-1R (P08069 741-1367 partner limits assumed): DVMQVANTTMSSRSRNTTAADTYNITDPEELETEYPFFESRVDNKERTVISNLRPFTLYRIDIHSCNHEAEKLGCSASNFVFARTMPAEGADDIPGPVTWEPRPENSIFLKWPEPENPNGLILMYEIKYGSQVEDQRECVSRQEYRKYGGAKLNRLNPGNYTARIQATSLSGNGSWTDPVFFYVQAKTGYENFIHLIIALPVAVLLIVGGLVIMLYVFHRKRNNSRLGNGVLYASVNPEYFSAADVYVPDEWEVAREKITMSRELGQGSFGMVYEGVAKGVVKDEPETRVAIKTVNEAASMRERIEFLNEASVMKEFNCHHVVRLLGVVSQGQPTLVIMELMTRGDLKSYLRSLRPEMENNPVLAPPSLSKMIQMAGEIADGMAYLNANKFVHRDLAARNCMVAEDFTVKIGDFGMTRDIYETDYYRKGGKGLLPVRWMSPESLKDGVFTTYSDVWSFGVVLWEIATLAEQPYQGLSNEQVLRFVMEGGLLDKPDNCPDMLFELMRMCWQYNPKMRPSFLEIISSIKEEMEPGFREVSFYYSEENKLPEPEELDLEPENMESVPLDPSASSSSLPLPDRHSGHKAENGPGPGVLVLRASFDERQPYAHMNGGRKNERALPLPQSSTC

[2] = molecular target: human insulin receptors (hIRs) (Homo sapiens, UniProt P06213); assay: IR phosphorylation in CHO-hIR cells; format: cell-based
primary rat adipocytes = assay: Lipogenesis in rat adipocytes; format: cell-based; details: HSA 0.1%, n=4
L6-hIR cells [3] = assay: Glycogen synthesis in rat L6-hIR cells; format: cell-based; details: HSA 0.1%, n=4
Summary of the method: (§1)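 L6-hIR cells are a rat skeletal myoblast L6 line stably transfected with the A isoform of human IR. MCF-7 is a human mammary adenocarcinoma line.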

MCF-7 cells [4] = assay: Glycogen synthesis in human MCF-7 cells; format: cell-based; details: HSA 0%, n=5
Summary of the method: as §1

L6-hIR cells [5] = assay: DNA synthesis; format: cell-based, rat; details: HSA 0%, n=5
MCF-7 cells [6] = assay: DNA synthesis; format: cell-based, human; details: HSA 0%, n=4
COLO-205 cells = assay: DNA synthesis; format: cell-based, human; details: HSA 0%, n=3
HMEC cells = assay: DNA synthesis; format: cell-based, human; details: HSA 0%, n=7
[7] = Clinical pharmacology trial: pharmacokinetics, total serum insulin icodec; format: in vivo, human
Summary of the method: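 Randomized, double-blind, double-dummy, active-controlled, multiple-dose escalation trial in adults aged 18–64 with type 2 diabetes on insulin (HbA1c ≤9.0%). Participants received once-weekly s.c. thigh injections at 12, 20 or 24 nmol/kg (one dose per cohort) for 5 weeks, at ~20:00. Total serum test compound (free plus albumin-bound) was measured by a specific assay at prespecified times, from predose to 36 days after the last dose.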

[8] = test system: individuals with type 2 diabetes; assay: Clinical pharmacology trial: safety assessments; format: in vivo, human
Summary of the method: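 Dose-escalation trial in type 2 diabetes. Three sequential cohorts received once-weekly s.c. thigh injections at 12, 20 or 24 nmol/kg with once-daily placebo for 5 weeks. Safety covered adverse events, hypoglycemic episodes, injection site reactions, vital signs, physical examination, clinical laboratory tests and ECG. An internal safety group reviewed blinded interim data before each escalation.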

- IR affinity relative to HI (insulin receptor (IR); relative to HI): 22%
Substance: B16H: individual amino acid substitution TyrB16His in human insulin

- influence on the IR affinity (insulin receptor (IR); deletion of threonine in position B30 of HI): no influence
Substance: desB30: human insulin with the threonine in position B30 deleted

- EC50 [1]: 1.02 nM
- EC50 (protein kinase B (AKT)): 0.15 nM
Substance: human insulin [reference compound]
- EC50 (rat hepatocytes; HSA 0%): 0.28 nM

- IC50 (%) Insulin icodec relative to human insulin Mean (95% CI), Human IR-A binding (Human IR-A; HSA 0%): 0.50%
- IC50 (%) Insulin icodec relative to human insulin Mean (95% CI), Human IR-A binding (Human IR-A; HSA 1.5%): 0.03%
- IC50 (%) Insulin icodec relative to human insulin Mean (95% CI), Human IR-B binding (Human IR-B; HSA 0%): 0.78%
- IC50 (%) Insulin icodec relative to human insulin Mean (95% CI), Human IR-B binding (Human IR-B; HSA 1.5%): 0.03%
- IC50 (%) Insulin icodec relative to human insulin Mean (95% CI), Human IGF-1R binding (Human IGF-1R): 0.14%
- agonism at IRs (activation of IRs and downstream AKT and ERK) ([2]; CHO-hIR cells, 0.1% HSA, in a similar manner as HI): full agonist
- EC50 (%) Insulin icodec relative to human insulin Mean (95% CI), IR phosphorylation in CHO-hIR cells ([2]; HSA 0.1%, n=3): 0.21%
- EC50 (%) Insulin icodec relative to human insulin Mean (95% CI), Phospho-ERK in CHO-hIR cells [1]: 0.39%
- EC50 [1]: 271 nM
- EC50 (protein kinase B (AKT)): 245 nM
- EC50 (%) Insulin icodec relative to human insulin Mean (95% CI), Lipogenesis in rat adipocytes (primary rat adipocytes): 0.029%
- EC50 (%) Insulin icodec relative to human insulin Mean (95% CI), Glycogen accumulation in rat hepatocytes (rat hepatocytes; HSA 0%, n=7): 4.3%
- EC50 (%) Insulin icodec relative to human insulin Mean (95% CI), Glycogen accumulation in rat hepatocytes (rat hepatocytes; HSA 0.1%, n=8): 0.24%
- EC50 (%) Insulin icodec relative to human insulin Mean (95% CI), Glycogen synthesis in human MCF-7 cells (MCF-7 cells [4]): 0.26%
- EC50 (%) Insulin icodec relative to human insulin Mean (95% CI), DNA synthesis in human MCF-7 cells (MCF-7 cells [6]): 0.5%
- EC50 (%) Insulin icodec relative to human insulin Mean (95% CI), DNA synthesis in human COLO-205 cells (COLO-205 cells): 2.0%
- EC50 (%) Insulin icodec relative to human insulin Mean (95% CI), DNA synthesis in human HMEC cells (HMEC cells): 0.2%
Substance: insulin icodec
- EC50 (rat hepatocytes; HSA 0%): 6.4 nM
- EC50 (%) Insulin icodec relative to human insulin Mean (95% CI), Glycogen synthesis in rat L6-hIR cells (L6-hIR cells [3]): 0.52%
- EC50 (%) Insulin icodec relative to human insulin Mean (95% CI), DNA synthesis in rat L6-hIR cells (L6-hIR cells [5]): 0.6%
- time to maximum concentration (median tmax) ([7]; type 2 diabetes, once-weekly s.c. dosing): 16 h
- maximum serum concentration at steady state ([7]; week 5 of once-weekly dosing): < 500 nmol/L
- adverse events, number of events ([8]; 12 nmol/kg once weekly, n=13): 33 events
- adverse events, number of individuals with events ([8]; 12 nmol/kg once weekly, n=13): 13 individuals
- adverse events, number of events ([8]; 20 nmol/kg once weekly, n=13): 19 events
- adverse events, number of individuals with events ([8]; 20 nmol/kg once weekly, n=13): 9 individuals
- adverse events, number of events ([8]; 24 nmol/kg once weekly, n=12): 23 events
- adverse events, number of individuals with events ([8]; 24 nmol/kg once weekly, n=12): 9 individuals
- serious or severe adverse events, severe hypoglycemic episodes, injection site reactions or clinically significant findings in vital signs, physical examination, clinical laboratory assessments or ECG ([8]; 12, 20, 24 nmol/kg once weekly for 5 weeks): No serious or severe adverse events
- tolerability ([8]; 12, 20, 24 nmol/kg once weekly for 5 weeks, type 2 diabetes): well tolerated
